Experiments:
LPA1 = LPA1 (Homo sapiens, UniProt Q92633); test: Ca2+ mobilization antagonist screen against LPA 18:1, LPA1; type: cell-based; conditions: coapplied with LPA 18:1
LPA2 = LPA2 (Homo sapiens, UniProt Q9HBW0); test: Fura-2AM Ca2+ mobilization, agonist mode, LPA2 DKO MEF cells; type: cell-based; conditions: for LPA2 agonist activity (in words): Ca2+ mobilization, SAR discussion
LPA3 [1] = molecular target: T1, LPA3 (Homo sapiens, UniProt Q9UBY5); test: Ca2+ mobilization antagonist screen against LPA 18:1, LPA3; type: cell-based
T1 sequence (Q9UBY5 1-353): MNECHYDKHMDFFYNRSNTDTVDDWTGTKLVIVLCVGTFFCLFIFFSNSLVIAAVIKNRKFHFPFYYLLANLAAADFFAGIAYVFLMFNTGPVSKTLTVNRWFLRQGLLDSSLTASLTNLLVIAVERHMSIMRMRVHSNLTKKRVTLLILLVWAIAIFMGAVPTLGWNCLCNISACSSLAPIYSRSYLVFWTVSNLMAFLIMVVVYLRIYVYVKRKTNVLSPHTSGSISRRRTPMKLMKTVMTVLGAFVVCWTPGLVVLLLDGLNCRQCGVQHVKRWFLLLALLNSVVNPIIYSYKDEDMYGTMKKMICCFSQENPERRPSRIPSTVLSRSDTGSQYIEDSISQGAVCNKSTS

LPA5 [2] = molecular target: T2, LPA5 (Homo sapiens, UniProt Q9H1C0); test: Ca2+ mobilization antagonist screen against LPA 18:1, LPA5; type: cell-based; conditions: coapplied with LPA 18:1
[3] = system: Vector control cells (DKO MEF, RH7777, CHO, B103); test: Fura-2AM Ca2+ mobilization in empty vector control cells; type: cell-based; conditions: read-out: vector EC50
Outline: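 Cells were loaded with Fura-2AM, and transient Ca2+ mobilization was read as fluorescence on a robotic plate reader. Receptor-expressing lines were CHO (LPA4), DKO MEF (LPA2), RH7777 (LPA1/3) and B103 (LPA5). Vector controls were the same lines transduced with empty vector. […] Values are means of three assays.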

LPA4 [4] = molecular target: T3, LPA4 (Mus musculus, UniProt Q8BLG2); test: Ca2+ mobilization antagonist screen against LPA 18:1, LPA4; type: cell-based, human; conditions: coapplied with LPA 18:1
[5] = system: radiation-induced apoptosis; conditions: mice suffering from the acute hematopoietic radiation syndrome; cited from earlier work
apoptosis = conditions: cell-based models of apoptosis; cited from earlier work
LPA3 [6] = molecular target: T1, LPA3; test: Fura-2AM Ca2+ mobilization, agonist mode, LPA3-expressing cells; type: cell-based; conditions: read-out: LPA3 Emax
LPA5 [7] = molecular target: T2, LPA5; test: Fura-2AM Ca2+ mobilization, agonist mode, LPA5 B103 cells; type: cell-based; conditions: B103, read-out: LPA5 Emax
LPA4 [8] = molecular target: T3, LPA4; test: Fura-2AM Ca2+ mobilization, agonist mode, LPA4 CHO cells; type: cell-based, human; conditions: read-out: LPA4 Emax

LPA2, sequence (Q9HBW0 whole entry): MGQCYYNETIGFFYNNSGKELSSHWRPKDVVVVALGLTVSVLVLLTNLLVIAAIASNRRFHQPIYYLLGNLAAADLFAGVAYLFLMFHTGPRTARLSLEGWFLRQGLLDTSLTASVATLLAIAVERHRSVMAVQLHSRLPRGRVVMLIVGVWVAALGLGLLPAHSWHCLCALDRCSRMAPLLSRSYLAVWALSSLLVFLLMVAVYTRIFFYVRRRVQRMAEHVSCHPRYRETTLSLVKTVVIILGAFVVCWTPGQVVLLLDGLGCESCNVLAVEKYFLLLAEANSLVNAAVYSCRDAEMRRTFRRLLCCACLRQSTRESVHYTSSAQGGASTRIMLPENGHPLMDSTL
T2 sequence (Q9H1C0 whole entry): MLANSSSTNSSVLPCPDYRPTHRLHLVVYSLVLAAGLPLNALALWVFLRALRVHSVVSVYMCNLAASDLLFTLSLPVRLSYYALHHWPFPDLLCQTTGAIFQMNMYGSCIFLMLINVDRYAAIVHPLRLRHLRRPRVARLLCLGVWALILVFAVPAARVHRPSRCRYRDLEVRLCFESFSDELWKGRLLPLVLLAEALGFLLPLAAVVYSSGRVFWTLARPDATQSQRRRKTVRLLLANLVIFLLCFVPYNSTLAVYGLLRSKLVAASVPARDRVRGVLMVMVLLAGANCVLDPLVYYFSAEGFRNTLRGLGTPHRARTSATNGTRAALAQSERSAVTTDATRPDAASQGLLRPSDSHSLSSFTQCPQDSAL
T3 sequence (Q8BLG2 whole entry): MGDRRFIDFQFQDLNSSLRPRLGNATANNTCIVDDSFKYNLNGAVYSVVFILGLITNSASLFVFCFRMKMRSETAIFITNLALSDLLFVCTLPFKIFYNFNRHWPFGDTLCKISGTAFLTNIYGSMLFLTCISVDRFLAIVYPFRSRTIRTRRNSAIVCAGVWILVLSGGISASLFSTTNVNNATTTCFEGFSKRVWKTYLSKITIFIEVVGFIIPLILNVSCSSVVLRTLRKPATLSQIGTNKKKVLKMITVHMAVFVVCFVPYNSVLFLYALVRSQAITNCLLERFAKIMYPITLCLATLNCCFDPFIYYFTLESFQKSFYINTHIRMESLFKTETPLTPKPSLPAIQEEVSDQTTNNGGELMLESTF
LPA1, sequence (Q92633 whole entry): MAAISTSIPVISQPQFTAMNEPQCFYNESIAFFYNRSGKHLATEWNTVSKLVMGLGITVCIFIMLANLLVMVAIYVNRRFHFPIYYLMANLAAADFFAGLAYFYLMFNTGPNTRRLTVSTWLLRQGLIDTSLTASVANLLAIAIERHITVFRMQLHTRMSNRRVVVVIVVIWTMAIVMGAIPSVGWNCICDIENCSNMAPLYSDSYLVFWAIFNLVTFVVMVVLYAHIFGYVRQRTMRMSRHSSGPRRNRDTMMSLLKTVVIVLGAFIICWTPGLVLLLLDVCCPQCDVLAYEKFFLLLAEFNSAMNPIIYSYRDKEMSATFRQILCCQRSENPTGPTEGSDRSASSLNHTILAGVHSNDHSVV

| LPA2 agonist activity (in words) (LPA2) | Structure (SMILES) | EC50 [3] | other results |
| --- | --- | --- | --- |
|  | O=C(O)c1ccccc1S(=O)(=O)NCCCN1C(=O)c2cccc3cccc(c23)C1=O [Compound 4, 2-(N-(3-(1,3-dioxo-1H-benzo[de]isoquinolin-2(3H)-yl)propyl)sulfamoyl)benzoic acid] | > 10 µM | LPA1 inhibition (antagonist activity) (LPA1): without activating or inhibiting; EC50 (LPA2): ~2 µM; IC50 (LPA3 [1]): > 10 µM; LPA5 inhibition (antagonist activity) (LPA5 [2]): without activating or inhibiting; LPA4 inhibition (antagonist activity) (LPA4 [4]): without activating or inhibiting |
|  | O=C(O)c1ccccc1S(=O)(=O)NCCCCN1C(=O)c2cccc3cccc(c23)C1=O [Compound 5] | > 10 µM |  |
|  | O=C(O)c1ccccc1S(=O)(=O)NCCCCCN1C(=O)c2cccc3cccc(c23)C1=O [Compound 6] | > 10 µM |  |
|  | O=C(O)c1ccccc1S(=O)(=O)NCCCCN1C(=O)c2ccccc2C1=O [Compound 7a, 2-[4-(1,3-Dioxo-1,3-dihydroisoindol-2-yl)butylsulfamoyl]benzoic acid] | > 10 µM | EC50 (LPA2): > 10 µM |
|  | O=C1C(=O)N(CCCCNS(=O)(=O)c2ccccc2C(=O)O)c2ccccc21 [Compound 7b, 2-(N-(4-(2,3-dioxoindolin-1-yl)butyl)sulfamoyl)benzoic acid] | > 10 µM | EC50 (LPA2): > 10 µM |
| very weak agonist activity | COc1ccc(C(=O)O)c(S(=O)(=O)NCCCCN2C(=O)c3cccc4cccc(c34)C2=O)c1 [Compound 8a] | > 10 µM |  |
| more potent than compound 4 | O=C(O)c1ccc(Br)cc1S(=O)(=O)NCCCCN1C(=O)c2cccc3cccc(c23)C1=O [Compound 8b] | > 10 µM |  |
|  | O=C(O)c1cc(Br)ccc1S(=O)(=O)NCCCCN1C(=O)c2cccc3cccc(c23)C1=O [Compound 8c] | > 10 µM |  |
|  | O=C(O)c1ccc2c(c1)S(=O)(=O)N(CCCCN1C(=O)c3cccc4cccc(c34)C1=O)C2=O [Compound 9, 2-(4-(1,3-dioxo-1H-benzo[de]isoquinolin-2(3H)-yl)butyl)-3-oxo-2,3-dihydrobenzo[d]isothiazole-6-carboxylic acid 1,1-dioxide] | > 10 µM |  |
| abolished the activity at LPA2 | O=C(O)c1cccc(S(=O)(=O)NCCCCN2C(=O)c3cccc4cccc(c34)C2=O)c1 [Compound 11a] | > 10 µM |  |
| abolished the activity at LPA2 | O=C(O)c1ccc(S(=O)(=O)NCCCCN2C(=O)c3cccc4cccc(c34)C2=O)cc1 [Compound 11b] | > 10 µM |  |
|  | O=C(O)c1cc(F)ccc1S(=O)(=O)NCCCCN1C(=O)c2cccc3cccc(c23)C1=O [Compound 11c] | > 10 µM |  |
|  | O=C(O)c1cc(Cl)ccc1S(=O)(=O)NCCCCN1C(=O)c2cccc3cccc(c23)C1=O [Compound 11d, 5-chloro-2-(N-(4-(1,3-dioxo-1H-benzo[de]isoquinolin-2(3H)-yl)butyl)sulfamoyl)benzoic acid] | > 10 µM |  |
|  | O=C(O)c1ccccc1SCCCN1C(=O)c2cccc3cccc(c23)C1=O [GRI-977143] | > 10 µM | efficacy against radiation-induced apoptosis [5]: modestly efficacious; antiapoptotic efficacy (apoptosis): showed antiapoptotic efficacy |
|  | CCCCCCCC/C=C\CCCCCCCC(=O)OC[C@@H](O)COP(=O)(O)O [LPA 18:1, 1-acyl-2-hydroxy-sn-3-glycerophosphate] | > 10 µM | Emax (LPA2; MEF, read-out: LPA2 Emax): 100%; Emax (LPA3 [6]): 100%; Emax (LPA5 [7]): 100%; Emax (LPA4 [8]): 100% |

| Structure (SMILES) | LPA2 agonist activity (in words) (LPA2) | EC50 [3] | other results |
| --- | --- | --- | --- |
| O=C(O)c1ccc(C(=O)O)c(S(=O)(=O)NCCCCN2C(=O)c3cccc4cccc(c34)C2=O)c1 [Compound 10, 2-(N-(4-(1,3-dioxo-1H-benzo[de]isoquinolin-2(3H)-yl)butyl)sulfamoyl)terephthalic acid] | considerably less potent than the compound 9 | > 10 µM |  |
